Experimental data: ChEMBL document CHEMBL5376013, “Design, synthesis and biological evaluation of novel morpholinopyrimidine-5-carbonitrile derivatives as dual PI3K/mTOR inhibitors” (RSC Med Chem, 2024)

How the values were obtained:
Assay type in all cases: functional
Details in all cases: read-out: GI
SK-MEL-2 = assay: Antitumor activity against human SK-MEL-2 cells assessed as growth inhibition at 10 uM relative to control
Procedure, shortened: (§1)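 After drug addition, plates were incubated 48 h at 37 °C under 5% CO2. Adherent cells were fixed with cold TCA (10% final, 60 min, 4 °C) and suspension cells with 16% final TCA. Staining used 0.4% SRB in 1% acetic acid, solubilized in 10 mM trizma, read at A515. Percent growth was calculated from time-zero, control and treated absorbances.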

SF-268 = assay: Antitumor activity against human SF-268 cells assessed as growth inhibition at 10 uM relative to control; procedure, shortened: as §1
COLO 205 = assay: Antitumor activity against human COLO 205 cells assessed as growth inhibition at 10 uM relative to control; procedure, shortened: as §1
PC-3 = assay: Antitumor activity against human PC-3 cells assessed as growth inhibition at 10 uM relative to control; procedure, shortened: as §1
DU-145 = assay: Antitumor activity against human DU-145 cells assessed as growth inhibition at 10 uM relative to control; procedure, shortened: as §1
OVCAR-8 = assay: Antitumor activity against human OVCAR-8 cells assessed as growth inhibition at 10 uM relative to control; procedure, shortened: as §1
SF-539 = assay: Antitumor activity against human SF-539 cells assessed as growth inhibition at 10 uM relative to control; procedure, shortened: as §1
CCRF-CEM = assay: Antitumor activity against human CCRF-CEM cells assessed as growth inhibition at 10 uM relative to control; procedure, shortened: as §1
786-0 = assay: Antitumor activity against human 786-0 cells assessed as growth inhibition at 10 uM relative to control; procedure, shortened: as §1
HCT-15 = assay: Antitumor activity against human HCT-15 cells assessed as growth inhibition at 10 uM relative to control; procedure, shortened: as §1
K562 = assay: Antitumor activity against human K562 cells assessed as growth inhibition at 10 uM relative to control; procedure, shortened: as §1
TK-10 = assay: Antitumor activity against human TK-10 cells assessed as growth inhibition at 10 uM relative to control
Procedure, shortened: (§2)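 Drug exposure 48 h at 37 °C, 5% CO2. Adherent cells fixed with cold TCA (10% final), suspension cells with TCA (16% final). Stained with 0.4% SRB in 1% acetic acid, dissolved in 10 mM Tris, A515. Growth relative to time-zero and untreated control.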

RXF 393 = assay: Antitumor activity against human RXF 393 cells assessed as growth inhibition at 10 uM relative to control; procedure, shortened: as §1
T47D = assay: Antitumor activity against human T47D cells assessed as growth inhibition at 10 uM relative to control; procedure, shortened: as §2
Hs-578T = assay: Antitumor activity against human Hs-578T cells assessed as growth inhibition at 10 uM relative to control; procedure, shortened: as §1
SNB-19 = assay: Antitumor activity against human SNB-19 cells assessed as growth inhibition at 10 uM relative to control; procedure, shortened: as §2
CAKI-1 = assay: Antitumor activity against human CAKI-1 cells assessed as growth inhibition at 10 uM relative to control; procedure, shortened: as §1
UO-31 = assay: Antitumor activity against human UO-31 cells assessed as growth inhibition at 10 uM relative to control; procedure, shortened: as §2
HT-29 = assay: Antitumor activity against human HT-29 cells assessed as growth inhibition at 10 uM relative to control; procedure, shortened: as §1
LOX IMVI = assay: Antitumor activity against human LOX IMVI cells assessed as growth inhibition at 10 uM relative to control; procedure, shortened: as §1
NCI-H460 = assay: Antitumor activity against human NCI-H460 cells assessed as growth inhibition at 10 uM relative to control; procedure, shortened: as §1
HL-60 = assay: Antitumor activity against human HL-60 cells assessed as growth inhibition at 10 uM relative to control; procedure, shortened: as §1
U-251 = assay: Antitumor activity against human U-251 cells assessed as growth inhibition at 10 uM relative to control; procedure, shortened: as §2
OVCAR-5 = assay: Antitumor activity against human OVCAR-5 cells assessed as growth inhibition at 10 uM relative to control; procedure, shortened: as §1
NCI-H322M = assay: Antitumor activity against human NCI-H322M cells assessed as growth inhibition at 10 uM relative to control; procedure, shortened: as §1
IGROV-1 = assay: Antitumor activity against human IGROV-1 cells assessed as growth inhibition at 10 uM relative to control; procedure, shortened: as §1
MDA-MB-435 = assay: Antitumor activity against human MDA-MB-435 cells assessed as growth inhibition at 10 uM relative to control; procedure, shortened: as §1
NCI-H522 = assay: Antitumor activity against human NCI-H522 cells assessed as growth inhibition at 10 uM relative to control; procedure, shortened: as §1
SK-MEL-5 = assay: Antitumor activity against human SK-MEL-5 cells assessed as growth inhibition at 10 uM relative to control; procedure, shortened: as §2
NCI-H23 = assay: Antitumor activity against human NCI-H23 cells assessed as growth inhibition at 10 uM relative to control; procedure, shortened: as §1
MOLT-4 = assay: Antitumor activity against human MOLT-4 cells assessed as growth inhibition at 10 uM relative to control; procedure, shortened: as §1
SN12C = assay: Antitumor activity against human SN12C cells assessed as growth inhibition at 10 uM relative to control; procedure, shortened: as §2
MCF7 = assay: Antitumor activity against human MCF7 cells assessed as growth inhibition at 10 uM relative to control; procedure, shortened: as §1
NCI-H226 = assay: Antitumor activity against human NCI-H226 cells assessed as growth inhibition at 10 uM relative to control; procedure, shortened: as §1
NCI/ADR-RES = assay: Antitumor activity against human NCI-ADR-RES cells assessed as growth inhibition at 10 uM relative to control; procedure, shortened: as §1
ACHN = assay: Antitumor activity against human ACHN cells assessed as growth inhibition at 10 uM relative to control; procedure, shortened: as §1
BT-549 = assay: Antitumor activity against human BT-549 cells assessed as growth inhibition at 10 uM relative to control; procedure, shortened: as §1
MDA-MB-231 = assay: Antitumor activity against human MDA-MB-231 cells assessed as growth inhibition at 10 uM relative to control; procedure, shortened: as §1
SR = assay: Antitumor activity against human SR cells assessed as growth inhibition at 10 uM relative to control; procedure, shortened: as §2
SK-OV-3 = assay: Antitumor activity against human SK-OV-3 cells assessed as growth inhibition at 10 uM relative to control; procedure, shortened: as §2
SK-MEL-28 = assay: Antitumor activity against human SK-MEL-28 cells assessed as growth inhibition at 10 uM relative to control; procedure, shortened: as §2
A498 = assay: Antitumor activity against human A498 cells assessed as growth inhibition at 10 uM relative to control; procedure, shortened: as §1
A549 = assay: Antitumor activity against human A549 cells assessed as growth inhibition at 10 uM relative to control; procedure, shortened: as §1
HCC 2998 = assay: Antitumor activity against human HCC 2998 cells assessed as growth inhibition at 10 uM relative to control; procedure, shortened: as §1
EKVX = assay: Antitumor activity against human EKVX cells assessed as growth inhibition at 10 uM relative to control; procedure, shortened: as §1
UACC-62 = assay: Antitumor activity against human UACC-62 cells assessed as growth inhibition at 10 uM relative to control; procedure, shortened: as §2

Structure (SMILES): N#Cc1c(-c2ccc(Cl)cc2)nc(NN2C(=O)c3ccccc3C2=O)nc1N1CCOCC1
- inhibition of growth at 10 µM (SK-MEL-2): < 1%
- inhibition of growth at 10 µM (SF-268): < 1%
- inhibition of growth at 10 µM (COLO 205): < 1%
- inhibition of growth at 10 µM (PC-3): < 1%
- inhibition of growth at 10 µM (DU-145): < 1%
- inhibition of growth at 10 µM (OVCAR-8): < 1%
- inhibition of growth at 10 µM (SF-539): < 1%
- inhibition of growth at 10 µM (CCRF-CEM): < 1%
- inhibition of growth at 10 µM (786-0): < 1%
- inhibition of growth at 10 µM (HCT-15): < 1%
- inhibition of growth at 10 µM (K562): < 1%
- inhibition of growth at 10 µM (TK-10): < 1%
- inhibition of growth at 10 µM (RXF 393): < 1%
- inhibition of growth at 10 µM (T47D): < 1%
- inhibition of growth at 10 µM (Hs-578T): < 1%
- inhibition of growth at 10 µM (SNB-19): < 1%
- inhibition of growth at 10 µM (CAKI-1): < 1%
- inhibition of growth at 10 µM (UO-31): 15.6%
- inhibition of growth at 10 µM (HT-29): < 1%
- inhibition of growth at 10 µM (LOX IMVI): < 1%
- inhibition of growth at 10 µM (NCI-H460): < 1%
- inhibition of growth at 10 µM (HL-60): < 1%
- inhibition of growth at 10 µM (U-251): < 1%
- inhibition of growth at 10 µM (OVCAR-5): < 1%
- inhibition of growth at 10 µM (NCI-H322M): < 1%
- inhibition of growth at 10 µM (IGROV-1): < 1%
- inhibition of growth at 10 µM (MDA-MB-435): < 1%
- inhibition of growth at 10 µM (NCI-H522): < 1%
- inhibition of growth at 10 µM (SK-MEL-5): < 1%
- inhibition of growth at 10 µM (NCI-H23): < 1%
- inhibition of growth at 10 µM (MOLT-4): < 1%
- inhibition of growth at 10 µM (SN12C): < 1%
- inhibition of growth at 10 µM (MCF7): 1%
- inhibition of growth at 10 µM (NCI-H226): < 1%
- inhibition of growth at 10 µM (NCI/ADR-RES): < 1%
- inhibition of growth at 10 µM (ACHN): < 1%
- inhibition of growth at 10 µM (BT-549): < 1%
- inhibition of growth at 10 µM (MDA-MB-231): < 1%
- inhibition of growth at 10 µM (SR): 16%
- inhibition of growth at 10 µM (SK-OV-3): < 1%
- inhibition of growth at 10 µM (SK-MEL-28): < 1%
- inhibition of growth at 10 µM (A498): < 1%
- inhibition of growth at 10 µM (A549): < 1%
- inhibition of growth at 10 µM (HCC 2998): < 1%
- inhibition of growth at 10 µM (EKVX): < 1%
- inhibition of growth at 10 µM (UACC-62): < 1%

Structure (SMILES): N#Cc1c(-c2ccc(Cl)cc2)nc(N/N=C2/C(=O)Nc3ccc(Cl)cc32)nc1N1CCOCC1
- inhibition of growth at 10 µM (SK-MEL-2): < 1%
- inhibition of growth at 10 µM (SF-268): < 1%
- inhibition of growth at 10 µM (COLO 205): 1%
- inhibition of growth at 10 µM (PC-3): < 1%
- inhibition of growth at 10 µM (DU-145): < 1%
- inhibition of growth at 10 µM (OVCAR-8): < 1%
- inhibition of growth at 10 µM (SF-539): < 1%
- inhibition of growth at 10 µM (CCRF-CEM): < 1%
- inhibition of growth at 10 µM (786-0): < 1%
- inhibition of growth at 10 µM (HCT-15): 1%
- inhibition of growth at 10 µM (K562): < 1%
- inhibition of growth at 10 µM (TK-10): < 1%
- inhibition of growth at 10 µM (RXF 393): < 1%
- inhibition of growth at 10 µM (T47D): < 1%
- inhibition of growth at 10 µM (Hs-578T): < 1%
- inhibition of growth at 10 µM (SNB-19): < 1%
- inhibition of growth at 10 µM (CAKI-1): < 1%
- inhibition of growth at 10 µM (UO-31): 32.5%
- inhibition of growth at 10 µM (HT-29): < 1%
- inhibition of growth at 10 µM (LOX IMVI): 16.8%
- inhibition of growth at 10 µM (NCI-H460): < 1%
- inhibition of growth at 10 µM (HL-60): < 1%
- inhibition of growth at 10 µM (U-251): < 1%
- inhibition of growth at 10 µM (OVCAR-5): < 1%
- inhibition of growth at 10 µM (NCI-H322M): < 1%
- inhibition of growth at 10 µM (IGROV-1): < 1%
- inhibition of growth at 10 µM (MDA-MB-435): < 1%
- inhibition of growth at 10 µM (NCI-H522): < 1%
- inhibition of growth at 10 µM (SK-MEL-5): < 1%
- inhibition of growth at 10 µM (NCI-H23): 15.2%
- inhibition of growth at 10 µM (MOLT-4): < 1%
- inhibition of growth at 10 µM (SN12C): < 1%
- inhibition of growth at 10 µM (MCF7): 1%
- inhibition of growth at 10 µM (NCI-H226): 10.5%
- inhibition of growth at 10 µM (NCI/ADR-RES): 11.7%
- inhibition of growth at 10 µM (ACHN): < 1%
- inhibition of growth at 10 µM (BT-549): < 1%
- inhibition of growth at 10 µM (MDA-MB-231): 17.1%
- inhibition of growth at 10 µM (SR): < 1%
- inhibition of growth at 10 µM (SK-OV-3): < 1%
- inhibition of growth at 10 µM (SK-MEL-28): < 1%
- inhibition of growth at 10 µM (A498): 26.9%
- inhibition of growth at 10 µM (A549): < 1%
- inhibition of growth at 10 µM (HCC 2998): < 1%
- inhibition of growth at 10 µM (EKVX): 13.9%
- inhibition of growth at 10 µM (UACC-62): < 1%
